Screening data (PubChem BioAssay)
DDE Tn6 FP inh: inhibitors of Tn6 peptide binding to fibrin DD(E), primary screen, biochemical, fluorescence polarization, human fibrin, Tn6 probe; 370,000 tested, 0.21% active; Fibrin DD(E) TRITC-Tn6 fluorescence polarization displacement; Fibrinogen beta chain (Homo sapiens), P02675; AID 720509, 2013; inhibition, % at 8.3 µM;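 active = inhibition above a per-campaign cutoff: mean of compounds within control limits plus 3 SD, cut at about 15% in these data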;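 note: 0% = median of all compound wells on the plate and 100% = blocking peptide control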
Target sequence (P02675 whole entry, looked up): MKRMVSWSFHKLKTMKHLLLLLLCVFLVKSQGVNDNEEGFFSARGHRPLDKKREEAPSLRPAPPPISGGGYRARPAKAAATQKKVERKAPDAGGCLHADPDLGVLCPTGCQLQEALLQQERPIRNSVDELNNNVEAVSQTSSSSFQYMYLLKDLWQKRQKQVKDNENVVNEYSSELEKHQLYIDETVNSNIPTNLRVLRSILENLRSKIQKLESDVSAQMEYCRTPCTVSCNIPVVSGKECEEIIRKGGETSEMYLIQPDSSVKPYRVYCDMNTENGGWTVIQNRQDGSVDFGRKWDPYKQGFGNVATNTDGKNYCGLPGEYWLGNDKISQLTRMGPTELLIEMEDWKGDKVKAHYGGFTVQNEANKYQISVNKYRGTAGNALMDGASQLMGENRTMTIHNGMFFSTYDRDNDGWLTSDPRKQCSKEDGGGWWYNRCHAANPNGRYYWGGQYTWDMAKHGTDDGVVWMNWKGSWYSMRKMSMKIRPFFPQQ
Tn7 DDE FP: inhibitors of Tn7 peptide binding to fibrin DD(E), primary screen, biochemical, fluorescence polarization, human fibrin, Tn7 probe. inhibition, % at 8.3 µM. FP displacement of FITC-Tn7 peptide from fibrin DD(E); 0% = median of compound wells per plate. AID 720508, 2013. Fibrinogen beta chain (Homo sapiens), P02675. 370,000 tested, 0.13% active;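 active = inhibition above the mean of compounds falling within the control limits plus 3 SD of them, cut at about 14% in these data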;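 note: 0% = plate median of compound wells and 100% = 10 µM Aha-Tn7 peptide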
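system = human fibrin DD(E) protein | quantity = DD(E) 2 µM final | medium = Tris/NaCl/CaCl2 buffer, pH 7.8 | also added = labelled Tn7 tracer, 0.1 µM | compound dosing = single point at 8.3 µM | timing = compound with protein 10 min, then 3 h after probe, room temperature | signal = FP measurement | benchmarks = Aha-Tn7 high control | repeats = one replicate per compound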
SKN-1 inh: suppressors of acrylamide-induced Pgst-4::GFP reporter in worms, primary screen, SKN-1 inhibitor project, whole organism, uHTS, GFP/RFP fluorescence ratio, strain VP596. C. elegans VP596 Pgst-4::GFP/RFP ratio, 24 h. AID 624304, 2012. inhibition, % at 21.8 µM. 360,000 tested, 0.49% active;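 active = interference check ratio from 0.5 to 1.5 plus GFP to RFP signal ratio inhibition reaching or exceeding a fixed threshold, cut at about 30% in these data, passing the limit was not always enough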
MT1-MMP act inh: blockers of MT1-MMP proenzyme processing, primary screen, HT1080 RFP-PRO-GFP cells, GFP/RFP fluorescence | Matrix metalloproteinase-14 (Homo sapiens), P50281 | GFP/RFP ratio fluorescence, overnight; percent of plate control window, DMSO zero | GFP/RFP ratio change, % at 20 µM | 360,000 tested, 0.061% active;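 active = GFP/RFP ratio change of at least 30% with cell ATP level not reduced by more than half and red fluorescence within 50% of control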
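Read-out: GFP/RFP fluorescence ratio; Test system: RFP-PRO-GFP reporter HT1080 cells; Compound dosing: single-point 20 µM compound, 1% DMSO; Times: overnight compound exposure at 37 °C.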
An asterisk follows results filed as active; x = not tested or not shown. This is a sample that favours compounds with a hit; in the whole collection about 0.84% have one here.

SMILES	DDE Tn6 FP inh	Tn7 DDE FP	SKN-1 inh	MT1-MMP act inh
Cc1ccc(-c2ccc(CN3C(CC(C)C)C(=O)N(Cc4cn(CC5CCCCC5)nn4)CCS3(=O)=O)cc2)cc1 (stereo not given)	-1	2	-7	0
O=C(CCc1nnc2n(Cc3ccc(F)cc3)c(=O)c3ccccc3n12)N1CCN(c2ccccn2)CC1	1	2	-3	-2
COC(=O)c1c2c(nc3ccccc13)CCC2	1	-2	41*	-7
c1ccc(Cn2c[n+](Cc3ccccc3)c3ccccc32)cc1	-3	-3	35*	1
Cc1ccccc1-c1nnc(-c2ccccc2C)o1	10	-1	46*	0
COc1ccccc1-c1ccc2c(c1)C(C)(Cc1ccc(Cl)cc1)C(=O)N2 (stereo not given)	4	-2	12	-4
CCCOc1ccc(N2C(=O)CC(N(CCc3ccc(OC)cc3)C(=O)c3cccc(F)c3)C2=O)cc1 (stereo not given)	2	-1	35*	-2
CCC(c1nnnn1CCOC)N1CCN(Cc2ccccc2)CC1 (stereo not given)	2	-5	36*	x
S=P(c1ccc(N2CCOCC2)cc1N1CCOCC1)(N1CCOCC1)N1CCOCC1	1	2	44*	0
CC(C)c1[nH]nc2c1C(c1ccc3c(c1)OCO3)NC2=O (stereo not given)	2	-10	x	x
O=S(=O)(O)c1cc(O)c2c(O)c(N=Nc3cc(Cl)ccc3O)c(S(=O)(=O)O)cc2c1	x	x	89	77*
CCCC(=O)N(CCN1CCOCC1)c1nc2c(OCC)cccc2s1	x	x	40*	1
CSc1ccccc1C(=O)NCCOc1cccc(C)c1	9	4	40*	-4
Cc1ccc2ncccc2c1	-2	-2	-1	1
CN(C(=O)c1cccc(NC(=O)Cc2cccc(NC(=O)C3CCN(C(=O)c4ccccc4)CC3)c2)c1)C1CC1	2	-2	13	3
Clc1ccc(Cn2cc(Br)cn2)cc1Cl	3	3	47*	-2
CCOc1ccc(N2CSC(=S)N(c3ccc(OCC)cc3)C2)cc1	-1	1	5	2
Cc1csc(NC(=O)c2ccc3ccccc3n2)n1	-8	-3	11	1
O=C(/C=C/Nc1ccc(Oc2ccccc2)cc1)c1ccco1	0	2	82*	-1
CC[C@@]1(O)C(=O)OCc2c1cc1n(c2=O)Cc2cc3c(CN(C)C)c(O)ccc3nc2-1	10	30*	-24	-89
O=C1N2CCc3ccccc3C2CS(=O)(=O)N1CCc1ccccc1 (stereo not given)	2	-1	x	x
N=c1oc2ccc3ccccc3c2cc1-c1nc(-c2ccccc2)cs1	10	6	7	-4
Cc1noc(C)c1C(=O)N(C)C[C@@H]1OCc2ccccc2-c2c(n(C)c3ccccc23)C(=O)N([C@H](C)CO)C[C@H]1C	1	1	0	1
CN(Cc1ccc(F)cc1)C(=O)CN1C(=O)C2(OCCCO2)c2ccccc21	11	6	x	x
Cc1ccccc1COc1cccc(/C=N/NC(=O)c2nnn(-c3nonc3N)c2C)c1	8	5	7	6
SMILES	DDE Tn6 FP inh	Tn7 DDE FP	SKN-1 inh	MT1-MMP act inh
Fc1ccc(-c2csc(Nc3ccccn3)n2)cc1	4	-3	75*	0
CC(C)(C)c1ccc(NC(=O)CSc2n[nH]c(=O)n2C2CC2)cc1	3	2	-7	15
CCOc1ccc(-n2c(C)nc3cc(C(=O)NCc4ccco4)ccc32)cc1	-4	-8	19	3
Nc1cc(=O)[nH]c(SCC(=O)Nc2ccc(S(=O)(=O)N3CCOCC3)cc2)n1	1	-4	35*	-4
COc1ccccc1NC(=O)CCS(=O)(=O)c1ccc2c(c1)NC(=O)C(C)S2 (stereo not given)	x	x	14	-5
C[C@@H]1CC=C[C@H]2[C@H]1C(=O)N(Cc1ccccc1)[C@H]2c1ccc(-c2ccc(N(C)C)cc2)cc1F	8	-4	23	-7
CN(C)/N=C/C=C1\CC/C(=C\c2ccc(Br)cc2)C1=O	-4	-3	41*	-3
CC1=CC(=O)C(C2CCCCC2)=C/C1=N\OS(=O)(=O)c1ccccc1	-4	7	x	x
Nc1ccn([C@@H]2O[C@H](C(=O)N3CCN(C(=O)C(F)(F)F)CC3)[C@@H](O)[C@H]2O)c(=O)n1	2	-5	x	x
COc1ccc2oc(=O)c(/C(N)=N/NC(=O)c3ccncc3)cc2c1	1	-1	38*	-3
O=S1(=O)c2ccc(Br)cc2OC[C@@H](c2ccccc2)N1Cc1cn(CCC2OCCCO2)nn1	7	0	x	x
CCC(C)(C(=O)NC1CCCC1)N(Cc1cccs1)C(=O)Cc1cccs1 (stereo not given)	6	-2	2	-9
O=C(NCC(c1cccnc1)N1CCN(c2ccc(F)cc2)CC1)c1ccc2c(c1)OCO2 (stereo not given)	-1	2	42*	1
C[C@@H]1CN([C@H](C)CO)C(=O)c2cc(NC(=O)Nc3ccc(C(F)(F)F)cc3)ccc2O[C@H]1CN(C)S(=O)(=O)c1ccc(Cl)cc1	44*	0	5	1
O=C(c1cccc(NC2=NC3CS(=O)(=O)CC3S2)c1)N1CCN(c2ccc(F)cc2)CC1 (stereo not given)	-6	-4	-10	1
CC(C)=C(NC(=O)c1ccccc1)C(=O)N1CCOCC1	3	-3	3	3
CC(C)(C)OC(=O)NCC12C=CC(O1)C1C(=O)N(Cc3ccccc3)C(=O)C12 (stereo not given)	4	2	37*	-2
Cc1ccc(NC(=O)c2ccc(Cl)c(S(=O)(=O)N3CCCCC3)c2)nc1	0	4	-7	-3
COc1cc(C(=O)OCc2cccc(OC)c2OC)ccc1OCC(=O)N1CCOCC1	-2	-2	-9	2
CCN(CC)C(=O)COc1ccc2c(-c3ccccc3)cc(=O)oc2c1	-4	1	-13	-4
O=[N+]([O-])c1ccc(OS(=O)(=O)Cc2ccccc2)cc1	-4	5	-3	0
O=C(NCCC1=CCCCC1)NC1CCCCC1	-1	-6	55*	-3
CCCCC[C@@H]1[C@H]2[C@H]3C(=O)N(c4ccccc4)C(=O)[C@H]3CC(=O)[C@H]2[C@H](c2ccccc2)N1S(=O)(=O)c1ccc(C)cc1	-5	-1	-6	3
Cc1cc(N(C)C)ccc1N=Nc1ccc2ncccc2c1	-6	3	69*	12
CN(C(=O)CSCC(=O)Nc1ccc(Cl)cc1)C1CCCCC1	0	-4	37*	5
Cn1c(Cc2ccccc2)nnc1SCC(=O)Nc1ccc2c(c1)OCO2	9	3	46*	2
Cc1cc(=O)oc2c3c(cc(OCC(=O)NC(C)C)c12)OC(C)(C)CC3	2	0	5	3
Cc1ccc(OCC(=O)Sc2ccc(C)cc2)cc1	-3	2	56*	-12
S=c1[nH]nc(-c2n[nH]c3c2CCC3)n1N=Cc1c[nH]c2ccccc12	5	-6	x	x
